Test results: ChEMBL document CHEMBL3425433, “Discovery of bicyclic pyrazoles as class III histone deacetylase SIRT1 and SIRT2 inhibitors” (Bioorg Med Chem Lett, 2015)
Activity calls are given as the source filed them. The rule behind the calls is not given here.

What was measured:
[1] = target: Histone deacetylase 5 (Homo sapiens) (UniProt Q9UQL6); assay: Inhibition of HDAC5 (unknown origin)
[2] = target: T1, Protein deacetylase HDAC6 (Homo sapiens) (UniProt Q9UBN7); assay: Inhibition of HDAC6 (unknown origin)
T1 sequence (whole entry): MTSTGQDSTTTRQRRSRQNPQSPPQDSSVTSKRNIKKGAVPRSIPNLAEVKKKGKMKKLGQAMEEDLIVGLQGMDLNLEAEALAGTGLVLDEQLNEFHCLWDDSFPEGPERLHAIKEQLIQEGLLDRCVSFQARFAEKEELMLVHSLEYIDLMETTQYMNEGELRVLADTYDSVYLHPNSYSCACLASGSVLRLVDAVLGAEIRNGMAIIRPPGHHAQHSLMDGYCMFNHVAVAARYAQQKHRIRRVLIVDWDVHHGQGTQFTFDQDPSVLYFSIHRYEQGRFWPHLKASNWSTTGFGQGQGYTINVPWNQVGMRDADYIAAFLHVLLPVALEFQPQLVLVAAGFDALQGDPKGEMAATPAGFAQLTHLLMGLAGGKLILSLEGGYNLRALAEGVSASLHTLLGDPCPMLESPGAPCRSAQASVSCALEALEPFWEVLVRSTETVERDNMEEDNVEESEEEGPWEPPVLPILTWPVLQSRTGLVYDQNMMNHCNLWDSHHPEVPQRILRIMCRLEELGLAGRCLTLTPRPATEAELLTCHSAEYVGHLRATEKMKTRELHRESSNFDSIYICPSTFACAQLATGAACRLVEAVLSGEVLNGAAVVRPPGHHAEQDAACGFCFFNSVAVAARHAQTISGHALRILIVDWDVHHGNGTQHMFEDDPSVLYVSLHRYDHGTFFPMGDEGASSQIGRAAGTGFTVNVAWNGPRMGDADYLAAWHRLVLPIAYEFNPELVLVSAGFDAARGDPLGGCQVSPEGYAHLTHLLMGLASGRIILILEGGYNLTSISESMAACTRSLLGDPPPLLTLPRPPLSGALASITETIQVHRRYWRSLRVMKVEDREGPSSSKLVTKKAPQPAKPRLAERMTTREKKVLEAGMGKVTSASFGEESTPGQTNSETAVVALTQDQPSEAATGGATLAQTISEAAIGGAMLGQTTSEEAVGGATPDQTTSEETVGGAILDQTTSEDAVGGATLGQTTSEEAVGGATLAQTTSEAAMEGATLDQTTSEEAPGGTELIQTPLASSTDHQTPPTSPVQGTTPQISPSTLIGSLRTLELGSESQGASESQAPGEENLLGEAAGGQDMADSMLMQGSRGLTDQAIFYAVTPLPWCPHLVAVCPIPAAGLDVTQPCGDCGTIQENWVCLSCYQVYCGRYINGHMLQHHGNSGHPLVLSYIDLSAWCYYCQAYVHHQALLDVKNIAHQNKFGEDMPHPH

[3] = target: T2, NAD-dependent protein deacetylase sirtuin-1 (Homo sapiens, UniProt Q96EB6); assay: Inhibition of His-tagged human recombinant SIRT1 expressed in Escherichia coli using Cbz-Lys(Ac)-AMC as substrate by fluorescence assay
T2 sequence (Q96EB6 whole entry): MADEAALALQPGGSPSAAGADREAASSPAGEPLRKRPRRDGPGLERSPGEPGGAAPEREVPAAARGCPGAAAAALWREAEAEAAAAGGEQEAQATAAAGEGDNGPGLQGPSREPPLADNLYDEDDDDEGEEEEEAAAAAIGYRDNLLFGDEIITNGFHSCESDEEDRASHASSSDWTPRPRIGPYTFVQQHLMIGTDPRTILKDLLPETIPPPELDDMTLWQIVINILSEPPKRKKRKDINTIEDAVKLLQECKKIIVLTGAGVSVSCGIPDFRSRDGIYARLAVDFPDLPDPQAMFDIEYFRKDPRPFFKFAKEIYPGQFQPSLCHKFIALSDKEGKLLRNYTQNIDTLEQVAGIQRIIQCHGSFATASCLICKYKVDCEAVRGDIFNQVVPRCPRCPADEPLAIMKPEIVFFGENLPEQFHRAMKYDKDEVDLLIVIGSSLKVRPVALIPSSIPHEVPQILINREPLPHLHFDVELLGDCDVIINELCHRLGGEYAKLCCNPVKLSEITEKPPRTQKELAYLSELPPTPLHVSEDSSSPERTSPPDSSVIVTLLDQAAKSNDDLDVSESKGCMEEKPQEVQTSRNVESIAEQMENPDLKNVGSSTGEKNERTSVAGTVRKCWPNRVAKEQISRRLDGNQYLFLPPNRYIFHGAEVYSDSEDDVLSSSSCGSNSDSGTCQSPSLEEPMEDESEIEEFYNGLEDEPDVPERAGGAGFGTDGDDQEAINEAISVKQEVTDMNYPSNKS

[4] = target: T3, NAD-dependent protein deacetylase sirtuin-1 (Homo sapiens) (UniProt Q96EB6); assay: Inhibition of SIRT1-mediated endogenous p53 deacetylase activity in human Namalwa cells assessed as concentration required to […] to twice the basal level after 3 hrs by ELISA; type: cell-based
T3 sequence (whole entry): T2 sequence (Q96EB6 whole entry)
Outline: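 Namalwa cells, 50,000/well, were exposed 3 h at 37 °C, 5% CO2, to 0.005–50 µM final (0.95% DMSO). Lysates were ELISA-captured on anti-p53 (DO-1), probed overnight with anti-acetyl-Lys382-p53, then HRP conjugate and Amplex Red (15 min; ex 550/em 610 nm). IC2xB is the concentration doubling basal (lowest) fluorescence. Means of three experiments.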

[5] = target: T4, NAD-dependent protein deacetylase sirtuin-2 (Homo sapiens, UniProt Q8IXJ6); assay: Inhibition of His-tagged human recombinant SIRT2 expressed in Escherichia coli using Cbz-Lys(Ac)-AMC as substrate by fluorescence assay
T4 sequence (Q8IXJ6 whole entry): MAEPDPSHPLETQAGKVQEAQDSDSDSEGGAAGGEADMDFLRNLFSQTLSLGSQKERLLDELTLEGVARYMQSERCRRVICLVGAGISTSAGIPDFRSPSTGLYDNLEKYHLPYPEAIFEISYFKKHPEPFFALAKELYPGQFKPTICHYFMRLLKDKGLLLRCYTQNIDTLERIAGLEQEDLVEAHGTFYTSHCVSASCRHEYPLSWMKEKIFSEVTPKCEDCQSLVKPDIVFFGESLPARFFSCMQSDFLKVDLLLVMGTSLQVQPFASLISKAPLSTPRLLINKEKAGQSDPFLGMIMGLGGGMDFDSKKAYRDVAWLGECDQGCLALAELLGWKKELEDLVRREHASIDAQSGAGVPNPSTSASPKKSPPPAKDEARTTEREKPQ

[6] = Half life in rat; type: ADME, organism-based; settings: in vivo
[7] = Clearance in rat; type: ADME, organism-based; settings: in vivo
[8] = Oral bioavailability in rat; type: ADME, organism-based; settings: in vivo
Plasma = assay: Metabolic stability in mouse plasma; type: ADME, cell-free

Sequence of Histone deacetylase 5 (Homo sapiens) (Q9UQL6 whole entry): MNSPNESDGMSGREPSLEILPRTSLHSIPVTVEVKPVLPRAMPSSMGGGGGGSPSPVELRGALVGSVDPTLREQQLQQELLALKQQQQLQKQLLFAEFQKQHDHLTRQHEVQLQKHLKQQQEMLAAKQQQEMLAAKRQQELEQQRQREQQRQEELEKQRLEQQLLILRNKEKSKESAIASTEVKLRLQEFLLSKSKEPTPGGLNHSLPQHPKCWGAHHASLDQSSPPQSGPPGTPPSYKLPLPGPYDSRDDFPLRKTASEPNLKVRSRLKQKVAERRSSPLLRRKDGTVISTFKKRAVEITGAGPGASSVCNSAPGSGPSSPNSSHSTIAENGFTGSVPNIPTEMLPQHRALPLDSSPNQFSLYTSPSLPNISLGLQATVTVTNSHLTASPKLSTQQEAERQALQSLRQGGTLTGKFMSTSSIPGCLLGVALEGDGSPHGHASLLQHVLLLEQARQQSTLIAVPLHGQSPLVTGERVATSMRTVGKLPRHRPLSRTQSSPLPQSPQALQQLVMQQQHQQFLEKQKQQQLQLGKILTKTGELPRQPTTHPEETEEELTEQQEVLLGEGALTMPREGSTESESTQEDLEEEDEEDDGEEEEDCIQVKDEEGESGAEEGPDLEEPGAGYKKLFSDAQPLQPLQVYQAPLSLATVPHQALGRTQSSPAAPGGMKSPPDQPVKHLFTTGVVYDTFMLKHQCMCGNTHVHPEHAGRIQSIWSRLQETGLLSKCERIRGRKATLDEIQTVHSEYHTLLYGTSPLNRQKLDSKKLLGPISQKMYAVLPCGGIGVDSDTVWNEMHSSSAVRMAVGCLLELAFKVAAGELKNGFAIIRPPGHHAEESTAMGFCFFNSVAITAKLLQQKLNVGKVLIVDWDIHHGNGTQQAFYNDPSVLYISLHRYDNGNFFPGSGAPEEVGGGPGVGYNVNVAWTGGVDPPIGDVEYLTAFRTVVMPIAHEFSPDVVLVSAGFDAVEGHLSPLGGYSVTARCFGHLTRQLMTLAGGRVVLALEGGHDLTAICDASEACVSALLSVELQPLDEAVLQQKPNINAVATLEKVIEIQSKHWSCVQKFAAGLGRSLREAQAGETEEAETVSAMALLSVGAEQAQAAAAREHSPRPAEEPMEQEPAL

SMILES	inhibition [1]	inhibition [2]	IC50 [3] [nM]	also measured
CCOC(=O)C1CCCc2c(-c3ccc(Cl)c(F)c3)n[nH]c21 (racemic)	inactive	inactive		
NC(=O)C1CCCCc2c(-c3ccc(Cl)cc3)n[nH]c21 (racemic)	inactive	inactive	2100	INH [4]: 0.8 µM; IC50 [5]: 6800 nM
NC(=O)C1CCCc2c(-c3ccc(Cl)cc3)n[nH]c21 (racemic)	inactive	inactive	1000	half-life [6]: 1.1 h; clearance [7]: 30 mL/min/kg; bioavailability [8]: 20%; Stability (Plasma): Stable; INH [4]: 0.5 µM
CC1(C)Cc2c(-c3ccc(Br)cc3)n[nH]c2C(C(N)=O)C1 (racemic)	inactive	inactive		
NC(=O)C1Cc2ccccc2Cc2c(-c3ccc(Cl)cc3)n[nH]c21 (racemic)	inactive	inactive		
NC(=O)C1CCCc2c(-c3ccc(F)cc3)n[nH]c21 (racemic)	inactive	inactive		
CC1(C)Cc2c(-c3cc4ccccc4s3)n[nH]c2C(C(N)=O)C1 (racemic)	inactive	inactive		
NC(=O)C1CCCc2c(-c3cc(Br)cs3)n[nH]c21 (racemic)	inactive	inactive	11000	
NC(=O)C1CC2(Cc3c(-c4ccc(Cl)cc4)n[nH]c31)OCCO2 (racemic)	inactive	inactive		
Cn1c(-c2n[nH]c3c2CCCC3C(N)=O)cc2ccccc21 (racemic)	inactive	inactive	2700	IC50 [5]: 7800 nM
NC(=O)C1CCCc2c(-c3ccc(Cl)cc3Cl)n[nH]c21 (racemic)	inactive	inactive		
CNC(=O)C1CCCc2c(-c3ccc(Cl)cc3)n[nH]c21 (racemic)	inactive	inactive		
NC(=O)C1CCCc2c(-c3ccccc3Cl)n[nH]c21 (racemic)	inactive	inactive		
Cn1cc(-c2n[nH]c3c2CCCC3C(N)=O)c2ccccc21 (racemic)	inactive	inactive		
NC(=O)C1CCCc2c(-c3cc4cc(Br)ccc4s3)n[nH]c21 (racemic)	inactive	inactive		
NC(=O)C1CCCc2c(-c3ccc(C(F)(F)F)cc3)n[nH]c21 (racemic)	inactive	inactive		
Cn1c(-c2n[nH]c3c2CC(C)(C)CC3C(N)=O)cc2ccccc21 (racemic)	inactive	inactive		
Cn1c(-c2n[nH]c3c2CCCC3C(N)=O)cc2cc(Cl)ccc21 (racemic)	inactive	inactive		

SMILES	inhibition [1]	inhibition [2]	IC50 [3] [nM]	also measured
NC(=O)C1CCCc2c(-c3ccc(Cl)c(F)c3)n[nH]c21 (racemic)	inactive	inactive	2600	
NC(=O)C1CCCCCc2c(-c3ccc(Cl)cc3)n[nH]c21 (racemic)	inactive	inactive		
NC(=O)C1CCCc2c(-c3nc4ccccc4s3)n[nH]c21 (racemic)	inactive	inactive	2200	INH [4]: 0.9 µM; IC50 [5]: 8300 nM
COc1ccc(-c2n[nH]c3c2CCCC3C(N)=O)cc1 (racemic)	inactive	inactive		
NC(=O)C1CCCc2c(-c3cc4ccccc4o3)n[nH]c21 (racemic)	inactive	inactive	3100	IC50 [5]: 9000 nM
NC(=O)C1CCCc2c(-c3cc4ccccc4[nH]3)n[nH]c21 (racemic)	inactive	inactive		
NC(=O)C1CCCc2c(-c3cccc(Cl)c3)n[nH]c21 (racemic)	inactive	inactive		
NC(=O)C1CCCc2c(-c3cc4ccccc4s3)n[nH]c21 (racemic)	inactive	inactive	1700	IC50 [5]: 5300 nM
CC1(C)CCC(C(N)=O)c2[nH]nc(-c3ccc(Cl)cc3)c21 (racemic)	inactive	inactive		
NC(=O)C1CCCc2c(-c3ccc(Br)cc3)n[nH]c21 (racemic)	inactive	inactive	1900	INH [4]: 1.5 µM
NC(=O)C1CCCc2c(-c3cccs3)n[nH]c21 (racemic)	inactive	inactive		
CC1(C)Cc2c(-c3ccc(Cl)cc3)n[nH]c2C(C(N)=O)C1 (racemic)	inactive	inactive	800	half-life [6]: 5.1 h; clearance [7]: 5 mL/min/kg; bioavailability [8]: 23%; Stability (Plasma): Stable; INH [4]: 1.2 µM; IC50 [5]: 1700 nM
CC1(C)Cc2c(-c3ccc(Cl)c(Cl)c3)n[nH]c2C(C(N)=O)C1 (racemic)	inactive	inactive		
NC(=O)C1CCCc2c(-c3csc4ccccc34)n[nH]c21 (racemic)	inactive	inactive		
Cc1ccc(-c2n[nH]c3c2CCCC3C(N)=O)cc1 (racemic)	inactive	inactive	6200	
NC(=O)C1CC(c2ccccc2)Cc2c(-c3ccc(Cl)cc3)n[nH]c21 (mixture of isomers)	inactive	inactive		
NC(=O)C1CCCc2c(-c3ccccc3)n[nH]c21 (racemic)	inactive	inactive		
